# Insulin prom act = TRM-6 insulin promoter activation | TRM-6 cells, insulin promoter eGFP reporter, imaging; plate-scaled: unstimulated 0, stimulated control 100 | activation, % at 2 µM | 130,000 compounds, 0.81% hits;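 active = activation at 2 µM above a set limit, confirmed on inspection of the cell images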;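 also: share of cells whose green reporter signal exceeds an intensity cutoff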
#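 Test system: human fetal islet-derived TRM-6 cells with tamoxifen-inducible insulin promoter–eGFP reporter; schedule: overnight tamoxifen, then two-day compound incubation at 37 °C; measured by: high-content imaging of fixed cells with Hoechst nuclear stain; evaluation: percent cells above green-intensity threshold, converted to percent activation versus plate controls; control set: stimulated and unstimulated wells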
# Active calls of the source: *. The sample as a whole holds a higher share of hits than the screen did.
SMILES,Insulin prom act
COc1cc(CCC(=O)Nc2cc(Cl)ccc2N2CCN(C)CC2)cc(OC)c1OC,6
Cc1ccc(NC(=O)CN(C)C(=O)COc2ccc(C(=O)c3ccc(F)cc3)cc2)cc1,0
O=C(C1CCN(C2CC(=O)N(c3cccc(Cl)c3)C2=O)CC1)N1CCCC1 (centres undefined),7
CCOC(=O)c1cnc(SCC(=O)Nc2ccc(NC(=O)CC)c(OC)c2)nc1N,-7
OC(COCc1ccco1)CN1CCN(C(c2ccccc2)c2ccccc2)CC1 (centres undefined),129*
COc1ccccc1N1CCN(C(=O)C2CCN(S(=O)(=O)c3ccc(C)cc3)CC2)CC1,-6
CCCCNC(=O)CN(C1CCCCC1)S(C)(=O)=O,151
CCOc1cc(S(=O)(=O)NC2CCCCCC2)ccc1F,420*
O=C(Nn1cnnc1)c1cccc(S(=O)(=O)N2CCOCC2)c1,7
CS(=O)(=O)c1ccc(-c2nnn(CC(N)=O)n2)cc1,0
CCOc1ccc(/C=N/Nc2nc(N3CCCC3)nc(N3CCCC3)n2)cc1OC,-6
Cc1cc(NC(=O)c2c(F)cccc2F)n(-c2nc3ccccc3[nH]2)n1,9
COc1ccc(S(=O)(=O)Nc2ccc(NC(C)=O)cc2)cc1[N+](=O)[O-],0
COc1ccc(NS(=O)(=O)c2ccc(SC)cc2)cc1,0
O=S(=O)(NC1CCCCC1NS(=O)(=O)c1ccc(F)cc1)c1ccc(F)cc1 (centres undefined),513*
N/C(=N\OC(=O)C1CCCCC1)c1ccccn1,0
N#CC1=C(N)C(C#N)(C#N)[C@H](c2ccoc2)[C@H]2CN(Cc3ccccc3)CC=C12,212*
O=C(CSc1nnc(-c2ccncc2)n1-c1ccc(Cl)cc1)NCc1cccs1,-8
CN(CC(=O)Nc1ccc(S(=O)(=O)N2CCCC2)cc1)CC(=O)Nc1cccc(F)c1,220*
O=C(N/C(=C\c1ccc([N+](=O)[O-])cc1)C(=O)N1CCCCC1)c1ccccc1Br,8
Cc1ccc(CCCOC(=O)CN2CCCCC2)cc1,0
Cc1nn2c(=O)nc3sc4c(c3c2[nH]c1=O)CCCC4,344
C/C(=N\Nc1nc(Cl)c(Cl)cc1Cl)c1ccc(S(=O)(=O)NCc2ccco2)cc1,6
OCCNc1nc(SCc2ccccc2)nc2sc3c(c12)CCC3,-9
O=C(COC(=O)c1cccc(C(=O)OCC(=O)NCc2ccc(F)cc2)n1)NCc1ccc(F)cc1,113
SMILES,Insulin prom act
CCCn1nnc(NC(=O)COc2ccc(C3CCCCC3)cc2)n1,-100
COc1ccc(NS(=O)(=O)c2ccc(OCC(=O)N3CCOCC3)cc2)cc1,0
CC(C)C(c1nnnn1Cc1ccc(F)cc1)N1CCN(Cc2ccc3c(c2)OCO3)CC1 (centres undefined),121*
S=c1[nH]nc(COc2ccc(Cl)cc2)n1C1CCCCC1,437*
O=C(O)C1CC(=O)N(c2ccc(OCc3c(F)cccc3Cl)cc2)C1 (centres undefined),0
COC(=O)c1cc(C#N)c(Oc2ccc(F)cc2)nc1C,7
CCCn1c(OC)nc2c1c(=O)n(C)c(=O)n2C,0
COc1ccc(N(C(C)=O)S(=O)(=O)c2cccs2)cc1,506*
c1ccc(C2=Nc3cccnc3C(c3ccccc3)=NN2)cc1,6
CCN1CCCC1CNCc1cccc(OC)c1OCc1ccc(F)cc1 (centres undefined),167
Oc1ccc(CN2CCCCC2)c2cccnc12,389
CN1CCN(NC(=O)c2cc(S(=O)(=O)N3CCOCC3)c(Cl)cc2Cl)CC1,-3
Cc1ccnc(SCc2cc(=O)c(OC(=O)c3ccccc3)co2)n1,428*
Cc1ccc(NC(=O)CSCC(=O)Nc2ccc(N3CCOCC3)c(Cl)c2)cc1,0
COc1ccc(/C=C/C(=O)Nc2cc(F)ccc2C)cc1S(=O)(=O)N1CCOCC1,0
Cc1ccc2c(c1)c1c(n2CC(O)Cn2nc(C)c(Br)c2C)CCCC1 (centres undefined),83*
Cc1cc(C)c2nc(N3CCC(C(=O)NCCCN4CCCCC4)CC3)sc2c1,513*
C/C(=N\N1CCN(C)CC1)c1ccc(OC(F)F)cc1,-75
CC(C)(C)NS(=O)(=O)c1cc(C(=O)Nc2sccc2C#N)ccc1Cl,0
CC(=O)c1cccc(NC(=O)N2CCCC2C(=O)Nc2ccc3c(c2)OCCO3)c1 (centres undefined),493*
O=C(Nc1ccc(S(=O)(=O)N2CCCCC2)cc1)c1ccc(CN2CCc3ccccc3C2)cc1,3
O=C(Nc1ccc2c(c1)OCO2)C1CCCCN1S(=O)(=O)c1ccccc1 (centres undefined),-9
COc1cccc(-n2nnc3c(=O)n(CC(=O)Nc4ccc(C)cc4)cnc32)c1,116
COc1ccc(/C=C/C(=O)NCCOc2ccc(C)cc2)cc1,-7
O=C(O)C1=C(OCc2ccccc2)C(=O)NCC1,6
SMILES,Insulin prom act
COC(=O)c1ccc(COC(=O)CNS(=O)(=O)c2ccc(C)cc2)cc1,-73
COc1cc(NC(=O)c2ccc3c(c2)OCO3)c2ncccc2c1,412*
COc1ccc(C(=O)NCC(=O)NCC(=O)OCC(=O)C(C)(C)C)cc1,-7
Cc1cc(C(=O)COC(=O)c2ccc[nH]c2=O)c(C)n1-c1ccc(F)cc1,0
COc1ccc(Nc2nc(NC(C)(C)C)nc(N3CCOCC3)n2)c(OC)c1,5
CSc1ccccc1NC(=O)c1ccc(CN2CCOCC2)cc1,276*
COc1ccc(N2C(=O)c3ccc(C(=O)OC(C)C)cc3C2=O)cc1,-64
O=C(CCCOc1ccccc1)Nc1cccc([N+](=O)[O-])c1,-77
O=C(/C=C/c1cccc([N+](=O)[O-])c1)Nc1cccc(NC(=O)c2cccs2)c1,-5
COCC(=O)OCC(=O)Nc1cc([N+](=O)[O-])ccc1Cl,733*
Cc1cc(C)n(-c2cc(=O)n(C)c(=O)n2C)n1,-3
O=C(NC1CCCCC1)c1cc([N+](=O)[O-])[nH]n1,0
CC1(C)OC(c2ccccc2)=C/C(=C/C=N/NC(=O)c2ccncc2)O1,8
O=[N+]([O-])c1ccccc1S(=O)(=O)N1CCN(Cc2ccc3c(c2)OCO3)CC1,-6
Cn1c(=O)c2c(nc(SCC(=O)O)n2Cc2cc3c(cc2Cl)OCO3)n(C)c1=O,1
COC(=O)COn1c(SC(C)C)nc2ccccc2c1=O,7
Cc1occc1C(=O)NNC(=S)NCc1ccccc1,0
CC(C)[C@H](NC(=O)c1ccccc1)C(=O)OCC(=O)N1CC2(C)CC1CC(C)(C)C2 (some centres undefined),7
O=C(Cc1ccccc1)Nc1ccc(CN2CCOCC2)cc1,6
CCOc1cccc(C(=O)NC2CCCCC2)c1,147
COC(=O)c1ccc(-c2ccco2)n1Cc1nc(-c2ccc(OC)c(OC)c2)oc1C,0
Cc1ccccc1N1CC(C(=O)O)CC1=O (centres undefined),-3
CCOC(=O)C1CCN(S(=O)(=O)c2ccc(C)c(C)c2)CC1,206*
CCOc1ccc(NC2=NCC(=O)N2Cc2cccs2)cc1,-9
O=C(Nc1cccc(Cl)c1)c1ccc(-n2cncn2)c([N+](=O)[O-])c1,6
NC(=O)C(c1ccccc1)C1CCCC1 (centres undefined),106
